Results: ChEMBL document CHEMBL1137343, “4-arylazo-3,5-diamino-1H-pyrazole CDK inhibitors: SAR study, crystal structure in complex with CDK2, selectivity, and cellular effects” (J Med Chem, 2006)

Key:
K562 [1] = assay: Antiproliferative activity against K562 cell line; assay type: functional, cell-based; settings: Homo sapiens
Method in brief: (§1)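 Cells grown in DMEM with 10% FCS, glutamine and penicillin/streptomycin at 37 °C, seeded in 96-well plates and preincubated 12 h. Compounds were added in 6-fold dilutions (1-100 µM) for 72 h. IC50 taken from dose-response curves.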

G-361 [2] = assay: Antiproliferative activity against G361 cell line; assay type: functional, cell-based; settings: Homo sapiens; method in brief: as §1
HOS [3] = assay: Antiproliferative activity against HOS cell line; assay type: functional, cell-based; settings: Homo sapiens; method in brief: as §1
[4] = target: T1, Cyclin-dependent kinase 2/cyclin E (Homo sapiens, UniProt P24941); assay: Inhibition of CDK2/Cyclin E in presence of 15 uM ATP; assay type: protein-complex assay
K562 [5] = assay: Viability of K562 cells at 100 uM; assay type: functional, Homo sapiens
Method in brief: (§2)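 Cells grown in DMEM with 10% FCS and 4 mM glutamine at 37 °C, plated in 96-well format, preincubated 12 h, then exposed 72 h. Live cells measured by Calcein AM (1 h) fluorescence at 485/538 nm; % viable cells given at 100 µM compound.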

HOS [6] = assay: Viability of HOS cells at 100 uM; assay type: functional, Homo sapiens; method in brief: as §2
MCF7 [7] = assay: Viability of MCF7 cells at 100 uM; assay type: functional, Homo sapiens; method in brief: as §2
G-361 [8] = assay: Viability of G361 cells at 100 uM; assay type: functional, Homo sapiens; method in brief: as §2
MCF7 [9] = assay: Antiproliferative activity against MCF7 cell line; assay type: functional, cell-based; settings: Homo sapiens; method in brief: as §1
[10] = target: T1, Cyclin-dependent kinase 2/cyclin E; assay: Inhibition of CDK2/Cyclin E in presence of 100 uM ATP; assay type: protein-complex assay
[11] = target: Cyclin-dependent kinase 1/cyclin B (Homo sapiens, UniProt P06493); assay: Inhibition of CDK1/Cyclin B in presence of 100 uM ATP; assay type: protein-complex assay
[12] = target: Cyclin-dependent kinase 2/cyclin A (Homo sapiens, UniProt P24941); assay: Inhibition of CDK2/Cyclin A in presence of 100 uM ATP; assay type: protein-complex assay
CDK9/cyclin T1 = CDK9/cyclin T1 (Homo sapiens, UniProt P50750); assay: Inhibition of CDK9/Cyclin T1 in presence of 100 uM ATP; assay type: protein-complex assay
Sequence of CDK9/cyclin T1 (O60563 whole entry): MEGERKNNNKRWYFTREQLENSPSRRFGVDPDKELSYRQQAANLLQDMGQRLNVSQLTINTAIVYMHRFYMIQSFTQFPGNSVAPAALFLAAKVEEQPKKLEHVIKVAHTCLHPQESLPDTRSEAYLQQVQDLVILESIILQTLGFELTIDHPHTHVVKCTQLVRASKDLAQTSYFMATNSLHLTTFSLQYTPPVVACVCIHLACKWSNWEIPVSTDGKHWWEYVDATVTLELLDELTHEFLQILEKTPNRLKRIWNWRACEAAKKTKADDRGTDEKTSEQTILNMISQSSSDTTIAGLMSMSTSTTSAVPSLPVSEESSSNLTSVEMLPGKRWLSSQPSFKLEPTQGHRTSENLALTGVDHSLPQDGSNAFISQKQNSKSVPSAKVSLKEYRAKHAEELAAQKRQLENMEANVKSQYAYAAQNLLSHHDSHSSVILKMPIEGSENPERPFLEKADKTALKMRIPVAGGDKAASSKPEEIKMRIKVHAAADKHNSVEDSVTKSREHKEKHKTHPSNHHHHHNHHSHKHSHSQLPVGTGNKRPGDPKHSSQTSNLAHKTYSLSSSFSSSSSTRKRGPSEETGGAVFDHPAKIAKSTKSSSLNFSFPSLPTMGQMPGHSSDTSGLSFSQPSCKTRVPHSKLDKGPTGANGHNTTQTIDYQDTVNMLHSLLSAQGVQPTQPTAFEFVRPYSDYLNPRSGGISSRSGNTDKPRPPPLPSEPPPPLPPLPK
Sequence of CDK9/cyclin T1 (P50750 whole entry): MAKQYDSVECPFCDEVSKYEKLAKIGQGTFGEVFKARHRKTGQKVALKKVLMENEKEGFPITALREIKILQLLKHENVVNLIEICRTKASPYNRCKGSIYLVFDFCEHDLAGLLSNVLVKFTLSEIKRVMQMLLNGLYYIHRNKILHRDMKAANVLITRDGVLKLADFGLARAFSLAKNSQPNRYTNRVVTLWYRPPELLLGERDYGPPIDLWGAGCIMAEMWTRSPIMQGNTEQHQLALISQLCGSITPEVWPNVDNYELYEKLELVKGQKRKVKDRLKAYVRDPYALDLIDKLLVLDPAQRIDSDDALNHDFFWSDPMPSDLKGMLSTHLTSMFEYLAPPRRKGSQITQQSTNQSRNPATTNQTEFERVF

[13] = target: Cyclin-dependent kinase 4/cyclin D1 (Homo sapiens, UniProt P11802); assay: Inhibition of CDK4/Cyclin D1 in presence of 100 uM ATP; assay type: protein-complex assay
Sequence of Cyclin-dependent kinase 4/cyclin D1 (P11802 whole entry): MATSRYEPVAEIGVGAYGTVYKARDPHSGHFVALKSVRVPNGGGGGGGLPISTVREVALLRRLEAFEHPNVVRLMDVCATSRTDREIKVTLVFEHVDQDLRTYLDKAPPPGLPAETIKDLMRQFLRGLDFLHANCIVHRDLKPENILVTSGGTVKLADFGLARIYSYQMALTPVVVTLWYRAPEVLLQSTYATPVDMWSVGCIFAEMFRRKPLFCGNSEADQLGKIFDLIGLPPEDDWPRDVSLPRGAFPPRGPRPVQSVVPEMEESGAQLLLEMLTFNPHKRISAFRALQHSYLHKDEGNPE
Sequence of Cyclin-dependent kinase 4/cyclin D1 (P24385 whole entry, further chain): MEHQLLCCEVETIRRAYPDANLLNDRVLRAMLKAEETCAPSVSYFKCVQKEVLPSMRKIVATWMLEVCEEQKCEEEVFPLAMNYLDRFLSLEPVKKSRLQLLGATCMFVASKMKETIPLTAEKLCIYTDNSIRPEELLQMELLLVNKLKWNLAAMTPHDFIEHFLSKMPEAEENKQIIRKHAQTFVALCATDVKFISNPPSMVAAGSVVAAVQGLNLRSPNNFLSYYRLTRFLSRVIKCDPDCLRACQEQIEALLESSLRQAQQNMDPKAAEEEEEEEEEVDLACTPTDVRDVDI

[14] = target: Cyclin-dependent kinase 7/ cyclin H (Homo sapiens, UniProt P50613); assay: Inhibition of CDK7/Cyclin H in presence of 100 uM ATP; assay type: protein-complex assay
Sequence of Cyclin-dependent kinase 7/ cyclin H (P51946 whole entry): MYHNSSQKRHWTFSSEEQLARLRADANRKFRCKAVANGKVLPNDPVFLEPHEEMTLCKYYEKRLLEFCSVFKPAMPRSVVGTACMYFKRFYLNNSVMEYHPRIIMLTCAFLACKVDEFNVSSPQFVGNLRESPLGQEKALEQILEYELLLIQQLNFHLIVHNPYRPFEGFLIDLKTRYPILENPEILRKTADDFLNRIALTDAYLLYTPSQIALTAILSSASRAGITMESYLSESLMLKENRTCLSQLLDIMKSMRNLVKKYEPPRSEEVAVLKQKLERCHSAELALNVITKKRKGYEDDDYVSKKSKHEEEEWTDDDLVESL
Sequence of Cyclin-dependent kinase 7/ cyclin H (P50613 whole entry): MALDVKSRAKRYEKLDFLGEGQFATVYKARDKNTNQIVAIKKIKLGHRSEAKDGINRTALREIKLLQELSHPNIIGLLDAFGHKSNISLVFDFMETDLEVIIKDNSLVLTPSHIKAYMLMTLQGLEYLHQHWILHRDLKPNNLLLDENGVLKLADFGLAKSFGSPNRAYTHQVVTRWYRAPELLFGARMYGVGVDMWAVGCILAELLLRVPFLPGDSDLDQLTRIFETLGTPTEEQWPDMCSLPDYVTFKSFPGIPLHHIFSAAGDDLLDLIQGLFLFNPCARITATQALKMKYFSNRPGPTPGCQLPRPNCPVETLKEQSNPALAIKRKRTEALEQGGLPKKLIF

Compound | IC50 (K562 [1]) | IC50 (G-361 [2]) | IC50 (HOS [3]) | IC50 [4] | Activity (K562 [5]) | Activity (HOS [6]) | Activity (MCF7 [7]) | Activity (G-361 [8]) | IC50 (MCF7 [9]) | IC50 [10] | IC50 [11] | IC50 [12] | IC50 (CDK9/cyclin T1) | IC50 [13] | IC50 [14]
Nc1n[nH]c(N)c1/N=N/c1cccc2c1CCCC2 | 55 µM | 77 µM | 92 µM | 15 µM | 26% | 32% | 39% | 27% | 81 µM |  |  |  |  |  | 
Nc1n[nH]c(N)c1/N=N/c1ccccc1[N+](=O)[O-] | 100 µM | > 100 µM | > 100 µM | 6.1 µM | 48% | 57% | 62% | 58% | > 100 µM | 22 µM | 42 µM | 88 µM | 5.6 µM | 16 µM | 77 µM
Nc1n[nH]c(N)c1/N=N/c1ccccc1O | > 100 µM | > 100 µM | > 100 µM | 2.5 µM | 72% | 84% | 72% | 74% | > 100 µM |  |  |  |  |  | 
Nc1n[nH]c(N)c1/N=N/c1cccc2ccccc12 | 50 µM | > 100 µM | > 100 µM | 10 µM | 7.7% | 79% | 56% | 55% | > 100 µM |  |  |  |  |  | 
Nc1n[nH]c(N)c1/N=N/c1cccc(O)c1 | > 100 µM | > 100 µM | > 100 µM | 6 µM | 53% | 83% | 71% | 70% | > 100 µM | 51 µM | > 100 µM | > 100 µM | 1.5 µM | 56 µM | 82 µM
Nc1n[nH]c(N)c1/N=N/c1ccc(C(=O)O)cc1 | > 100 µM | > 100 µM | > 100 µM | > 100 µM | 96% | 92% | 97% | 86% | > 100 µM |  |  |  |  |  | 
Nc1n[nH]c(N)c1/N=N/c1ccc([N+](=O)[O-])cc1 | 71 µM | > 100 µM | > 100 µM | 40 µM | 25% | 80% | 60% | 61% | > 100 µM |  |  |  |  |  | 
